A selection: hits, their analogues and other compounds. The true share with any hit is near 4.2%.
CTSL1 counter-1: cathepsin L1 inhibition, PFM18AAP counter-screen; recombinant F. hepatica cathepsin L1, Z-Leu-Arg-MCA fluorescence; inhibition, % at 5.96 µM; 300,000 compounds, 0.49% hits; AID 1906;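 active means inhibition above the mean of all tested compounds plus 3 SD, set per screening campaign, cut at about 17% in these data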;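 further: 0% = plate median of test compound wells and 100% = 1 µM Z-Phe-Ala-diazomethylketone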
HDAC3 inh: human HDAC3 inhibition; AID 2718; 320,000 compounds, 0.15% hits; recombinant HDAC3, fluorogenic peptide/trypsin coupled, fluorescence; inhibition, % at 8.3 µM; O15379; in the data active means inhibition above about 26%, passing the limit was not always enough
Target sequence (O15379 whole entry, looked up): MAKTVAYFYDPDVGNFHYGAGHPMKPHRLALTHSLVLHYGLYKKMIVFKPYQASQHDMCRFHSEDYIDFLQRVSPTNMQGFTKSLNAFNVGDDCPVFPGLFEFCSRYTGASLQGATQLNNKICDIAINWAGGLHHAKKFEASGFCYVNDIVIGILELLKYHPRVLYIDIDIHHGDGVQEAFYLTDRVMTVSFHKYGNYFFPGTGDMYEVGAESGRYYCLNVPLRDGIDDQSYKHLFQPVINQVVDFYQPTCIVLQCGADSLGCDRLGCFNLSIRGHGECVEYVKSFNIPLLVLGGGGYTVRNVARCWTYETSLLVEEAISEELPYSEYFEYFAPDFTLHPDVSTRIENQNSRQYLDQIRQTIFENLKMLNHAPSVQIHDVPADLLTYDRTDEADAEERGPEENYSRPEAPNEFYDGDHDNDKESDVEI
GAA850 FXN act: increases GAA850 frataxin promoter reporter activity; HEK293 lucGAA850 FXN promoter luciferase reporter, 24 h; percent of 10 µM SAHA response; activation, % at 6 µM; 360,000 compounds, 0.56% hits; AID 540364;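 active means activation above the average of all compounds screened plus 3 SD, cutoff fixed separately per campaign, cut at about 7.5% in these data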;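 further: 0% = DMSO wells and 100% = 10 µM SAHA wells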
SENP1 inh: SENP1 (human) catalytic domain inhibition. 360,000 compounds, 0.21% hits. inhibition, % at 10 µM. Q9P0U3. recombinant SENP1 catalytic domain, CyPet-SUMO1-YPet FRET cleavage;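 active means inhibition at least 30% at 10 µM, raw YFP signal under a set limit, fluorescence ratio 0.5 to 1.5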;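 further: 0% = enzyme with DMSO and 100% = no enzyme wells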
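System: Recombinant human SENP1 catalytic domain, His6-tagged | Incubation: Enzyme reaction for 50 min at room temperature, dark | Medium: Tris pH 8 with BME, BSA, NP40 and catalase | Also added: 25 nM SUMO1 FRET substrate | Compound: 10 µM single point, 0.5% DMSO | Measured by: FRET fluorescence in CFP and YFP emission channels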
PfM18AAP inh-1: blocks P. falciparum M18 aspartyl aminopeptidase | recombinant PfM18AAP, H-Glu-NHMec fluorogenic cleavage | inhibition, % at 7.35 µM | 290,000 compounds, 1.2% hits;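 active means inhibition above the campaign mean inhibition over all tested compounds plus 3 SD, cut at about 28% in these data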;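 further: 0% = plate median of test compound wells and 100% = 2 mM ZnCl2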
AHR activator: activates the human aryl hydrocarbon receptor; AHR-responsive luciferase reporter cells, luminescence; activation, % at 5 µM; 320,000 compounds, 2.5% hits; in the data active means activation above about 47%;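 further: 0% = vehicle wells and 100% = reference agonist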
PfM18AAP inh-2: confirmation of Plasmodium falciparum M18 aspartyl aminopeptidase inhibitors; shares compounds with PfM18AAP inh-1; recombinant PfM18AAP, H-Glu-NHMec fluorogenic cleavage; inhibition, % at 7.35 µM; 2,400 compounds, 28% hits; AID 2170;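 active means mean inhibition over replicate wells above the hit cutoff set for the earlier primary screen, cut at about 29% in these data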;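 further: 0% = median of test compound wells and 100% = 2 mM ZnCl2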
CTSL1 counter-2: counter-screen for PFM18AAP inhibitors: confirmation of human cathepsin L inhibitors. shares compounds with PfM18AAP inh-1. purified cathepsin L1, Z-Leu-Arg-MCA fluorescence. inhibition, % at 5.96 µM. 2,400 tested, under 10 active;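 active means average inhibition across replicates above the hit cutoff set in the earlier primary screen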;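 further: 0% = median of test compound wells and 100% = Z-Phe-Ala-diazomethylketone 1 µM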
The depositor's hits bear a star; / = no result shown.

SMILES	CTSL1 counter-1	HDAC3 inh	GAA850 FXN act	SENP1 inh	PfM18AAP inh-1	AHR activator	PfM18AAP inh-2	CTSL1 counter-2
Cc1ccc(S(=O)(=O)NNc2nnc(C)c(=O)[nH]2)cc1	2	7	2	1	74*	2	39*	-5
CCN(CC)C(=O)C1=C(C)N(CCCOC)C(=O)C(CC(=O)NCCc2ccccn2)C1 (centres undefined)	/	/	0	-2	/	/	/	/
Cn1c(SCC(=O)N=Nc2c(O)[nH]c3ccccc23)nc2ccccc21	0	4	/	/	-3	26	/	/
O=[N+]([O-])c1ccc(-c2ccn[nH]2)o1	0	11	1	-3	40*	-2	-44	-9
N#Cc1ccc(CN2CCN(C(=O)CNS(=O)(=O)c3ccc4c(c3)OCCCO4)CC2)cc1	/	-8	1	0	/	-1	/	/
C[C@H](CO)N1C[C@H](C)[C@@H](CN(C)C(=O)NC2CCCCC2)Oc2c(NC(=O)Nc3ccccc3)cccc2C1=O	/	7	-1	1	/	-1	/	/
Nc1ccc(C(=O)Oc2ccc([N+](=O)[O-])cc2)cc1	4	/	5	3	6	4	/	/
CCN(CC)S(=O)(=O)c1cccc(NC(=O)/C=C/c2ccc([N+](=O)[O-])cc2)c1	-4	1	0	6	2	7	/	/
CCN1CCN(C(=S)c2ccc(Br)cc2)CC1	2	3	-1	3	40*	-1	6	1
O=C(Cc1ccccc1)Nc1ccc(NC(=O)c2cccs2)c(Cl)c1	-1	-8	2	3	-4	9	/	/
C#CCOc1c(Cl)cc(/C=C2/C(=O)ON=C2C)cc1OCC	3	1	1	0	17	1	/	/
O=S(=O)(Nc1ccc(Cl)cc1)c1ccc(N2CCOCC2)c(NC(=S)NCCN2CCOCC2)c1	-4	8	-1	2	45*	0	10	-2
NC(=O)c1c(NC(=O)C2CC=CCC2C(=O)O)sc2c1CCCCC2 (centres undefined)	-4	3	4	-9	40*	7	-19	-2
N#CC1=C(N)C(C#N)(C#N)C2(CCC3(CC2)OCCO3)C2CC3(CC=C12)OCCO3 (centres undefined)	0	-6	3	-10	55*	-2	-3	-1
CCc1ccc(C(=O)NC(=S)NCc2cccnc2)cc1	-1	-1	-1	-1	7	8	/	/
CCOC1=C2CN(S(=O)(=O)c3ccc(C)cc3)[C@H](c3ccccc3)C[C@@H]2N(S(C)(=O)=O)[C@H](c2ccccc2)C1	/	/	/	-17	/	/	/	/
O=C(/C=C/c1ccccc1)Nc1ncn[nH]1	-14	-2	-1	4	45*	6	48*	-2
Cc1cccc2sc(NNC(=O)c3ccc(S(=O)(=O)N4CC(C)CC(C)C4)cc3)nc12 (centres undefined)	2	9	-4	18	32*	14	-29	0
COc1ccc2c(c1)S/C(=C\C(=O)c1ccncc1)N2C	2	4	4	6	39*	-5	27	6
C/C(=N\Nc1ccc2nncn2n1)c1ccco1	1	2	0	-1	45*	4	19	1
CCc1nnc(NC(=O)CSc2nnc(CSc3nc(C)cc(C)n3)o2)s1	-1	2	0	1	36*	1	-28	1
CCOC(=O)C1(C)CCCN(C(=O)c2ccccc2F)C1 (centres undefined)	/	/	-1	1	/	/	/	/
O=C(CNC(=O)c1cccs1)NCC(=O)OCC(=O)c1ccc([N+](=O)[O-])cc1	-1	4	-1	0	46*	-1	-15	-3
CC(=O)Nc1ccc(NC(=O)CC2Nc3cccc4cccc(c34)NC2=O)cc1 (centres undefined)	6	3	-2	-29	33*	24	-36	-4
Cc1ccc(S(=O)(=O)NC2CC(C)(C)N(O)C(C)(C)C2)cc1	/	-3	-2	-3	/	0	/	/
Cc1c(C(=O)NCc2n[nH]c(=S)n2-c2ccc(F)cc2)cccc1[N+](=O)[O-]	0	8	-1	0	33*	2	8	2
Cc1ccc(NC(=O)COc2nsnc2N2CCOCC2)cc1Cl	-4	3	2	1	0	26	/	/
CCCCn1c(O)c(/C=C2\C=Nc3ccccc32)c(=O)[nH]c1=O	0	4	2	-1	40*	15	13	2
